# CHOP inhibitor – blocks CHOP induction under ER stress; AID 2732; 220,000 tested, 3.8% active; inhibition, % at 10 µM; CHO-K1 CHOP-promoter luciferase, tunicamycin-induced, 15-18 h;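 active = compounds that reduced the stress-induced luciferase reporter signal by more than about 70% of percent inhibition, limit read from the data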;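 also: 0% = tunicamycin plus vehicle and 100% = wells without tunicamycin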
# Jurkat NFkB inh – lowers PMA/ionomycin-induced NF-kB signal in Jurkat cells; PMA/ionomycin-induced NF-kB luciferase reporter, luminescence; inhibition, % at 4 µM; 330,000 tested, 0.53% active; in the data active = inhibition above about 50%
# UPR XBP1 act – activators of adaptive arm of unfolded protein response (XBP1). CHO-XBP1 luciferase reporter, IRE1-XBP1 UPR activation, luminescence; percent of tunicamycin response, DMSO as zero. activation, % at 20 µM. 330,000 tested, 0.33% active;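 active = versus positive control, 20 µM dose yields 30% or more activation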;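 also: 100% = tunicamycin at 10 µg/mL and 0% = DMSO only wells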
#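 Assay system: CHO-XBP1 luciferase reporter cells; Schedule: 6 h treatment, 37 °C; Detection: glow luminescence from Steady-Glo reagent; Benchmarks: high control tunicamycin 10 µg/mL final, low control DMSO vehicle only.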
# 697 NFkB inh – lowers PMA/ionomycin-induced NF-kB signal in 697 B cells; inhibition, % at 4 µM; 697 B-cell NF-kB luciferase reporter, 16 h; 330,000 tested, 0.33% active; in the data active = inhibition above about 35%
# CHOP UPR activ – apoptotic UPR (CHOP) activation; 330,000 tested, 0.34% active; activation, % at 10 µM; CHO-CHOP luciferase reporter, luminescence; percent of tunicamycin response over DMSO baseline;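 active = at 10 µM dose, activation of 40% or more, normalized to positive control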;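 also: 100% = tunicamycin at 10 µg/mL and 0% = DMSO alone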
#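 Assay system: CHO cells with stable CHOP pathway luciferase reporter; Buffer or medium: F12 plus 10% serum; Times: 16-18 h cell attachment, then 6 h compound exposure, 37 °C; Signal: luciferase luminescence; Read-out basis: percent activation relative to tunicamycin control; Control set: tunicamycin high control, DMSO low control.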
# CHOP inh conf – confirmation of CHOP induction inhibitors; 2,100 tested, 45% active; shares compounds with CHOP inhibitor; inhibition, % at 10 µM; CHO-CHOP promoter luciferase reporter, tunicamycin-induced, luminescence; AID 504437;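 active = mean of three repeat readings of reporter signal inhibition above a set limit, cut at about 70% in these data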;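 also: 0% = tunicamycin plus vehicle and 100% = wells lacking tunicamycin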
# Numbers without * were called inactive; x = no result given. Shown is part of a subset that was picked to be rich in hits.
SMILES,CHOP inhibitor,Jurkat NFkB inh,UPR XBP1 act,697 NFkB inh,CHOP UPR activ,CHOP inh conf
NC(=S)N=Nc1c(O)[nH]c2c(Br)cc(Br)cc12,98*,-2,-2,25,2,7
O=C(COC(=O)CSc1ccc([N+](=O)[O-])cc1)NCCC1=CCCCC1,x,13,1,6,1,x
O=C(CNC(=O)c1ccc(Br)o1)Nc1cccc(S(=O)(=O)N2CCOCC2)c1,x,17,-2,10,-1,x
O=C(O)c1cccc(S(=O)(=O)N(Cc2ccccc2)c2cccc(C(F)(F)F)c2)c1,x,-6,-6,-10,0,x
Cc1cc(=O)n2c(C(=O)Nc3ccc(C)c(C)c3)c(C(=O)Nc3ccccc3)sc2n1,97*,-9,0,-1,2,26
N#CC1=C(SCC(=O)NC2CC2)NC(=O)C(C#N)C12CCCCC2 (centres undefined),-11,-10,-2,8,0,x
COc1ccc(Cn2c(-c3ccc(OC)cc3)nc3c(c(=O)c4ccccc4n3C)c2=O)cc1,29,6,3,16,2,x
Cc1ccc2nc(-c3ccc(SCC(=O)Nc4nnc(C)s4)nc3)[nH]c2c1,105*,-114,0,-59,7,22
CCN(CC(=O)Nc1ccccc1OC)C(=O)c1ccc(N(C)S(=O)(=O)c2ccc(C)cc2)cc1,x,4,-5,-4,-1,x
CSc1nc2c(cc1C#N)CCC2,23,9,-1,4,1,x
CCCc1ccc(Oc2c(-c3ccc(O)c(C)c3O)n[nH]c2C)cc1,106*,1,5,-21,2,12
Cc1ccc(C(=O)Oc2oc(-c3ccco3)nc2C=Nc2ccc(Cl)cc2)cc1,101*,-143,7,-150,31,0
Cc1nc(-c2ccccc2)sc1C1(C)CC(c2ccc(OC(F)(F)F)cc2)=NO1 (centres undefined),10,-7,3,11,0,x
CCOc1cc(/C=C\[N+](=O)[O-])ccc1OCC(=O)Nc1ccccc1C,108*,4,-6,5,-11,136*
COc1ccc2nc(SCC(=O)Nc3ccc4sc(C)nc4c3)c(C#N)cc2c1,2,14,2,-1,5,x
Nc1nc(-c2ccc(Br)s2)c(Br)s1,98*,11,2,12,4,11
O=C1C(=C2SCCCS2)CC/C1=C\c1ccc(F)cc1,108*,3,-9,-146,-12,115*
O=C1c2ccccc2C(=O)N1Cc1cc(-c2ccc(Cl)cc2)no1,x,0,4,0,1,x
COc1ccccc1C(C)NC(=O)c1ccc(NC(=O)CC2SC(N3CCCC3)=NC2=O)cc1 (centres undefined),x,-2,1,17,-1,x
CC(=O)Nc1ccc2nc(-c3ccccn3)[nH]c2c1,-19,-56,-1,-58,5,x
N#CC1=C(N)C2=CCCC[C@H]2[C@H](c2ccc(Br)cc2)C1(C#N)C#N,99*,x,x,x,x,24
Cc1ccc2sc(NC(=O)c3ccc(N4C(=O)CCC4=O)cc3)nc2c1C,100*,-1,-1,-25,-1,-21
Cc1cccc(C)c1NC(=O)CN(C)CC(=O)c1c(N)n(Cc2ccccc2)c(=O)n(C)c1=O,x,-11,-2,-7,-2,x
CC(/C=C/c1ccccc1)=N/NC(=O)CNC(=O)c1ccccc1F,27,10,-3,11,0,x
CN(CCC#N)C(=O)CC(Cc1ccccc1)C1CCOC(C)(C)C1 (centres undefined),3,3,-1,2,-1,x
SMILES,CHOP inhibitor,Jurkat NFkB inh,UPR XBP1 act,697 NFkB inh,CHOP UPR activ,CHOP inh conf
Cc1c(OCc2ccccc2)c(=O)ccn1Cc1ccc(Cl)cc1,105*,6,4,-4,-1,28
COc1cc(-c2nc3c(c(C)nn3-c3ccccc3)c3cc(OC)c(OC)cc23)ccc1O,99*,-22,13,-5,3,83*
COc1ccccc1NC(=O)Cn1c(CCC(=O)O)ccc1-c1ccc(C)cc1,-3,15,-3,17,-1,x
COc1cc(/C=C2\SC(=S)N(CCC(=O)Nc3ccc(O)cc3)C2=O)cc(OC)c1OC,x,-1,-7,-19,1,x
CC(=O)/C=C/n1c(=S)oc2ccccc21,106*,x,x,x,x,116*
CCc1nc(SCC(=O)Nc2nccs2)c2oc3ccccc3c2n1,102*,12,21,-43,-1,23
N#C/C(=C\c1ccco1)C(=O)NCc1ccccc1,-24,-8,1,-7,1,x
N#C/C(=C/c1ccc(N2CCCCC2)o1)c1cccc(F)c1,103*,-6,6,-10,20,20
Cc1ccc(-c2ccc(/C=C3\C(=O)ON=C3c3ccccc3)o2)c([N+](=O)[O-])c1,111*,-8,-3,11,25,80*
Cc1cc(C)c(S(=O)(=O)ON2C(=O)c3ccccc3C2=O)cc1C,108*,2,2,-15,0,87*
Cc1cccc(/C=C/c2nc3ccccc3c(=O)[nH]2)c1,102*,-45,3,-172,4,121*
CCOc1ccc(C(=O)c2ccc([N+](=O)[O-])cc2Cl)cc1,31,2,-2,11,-2,x
Cc1cccc(N2CCN(C(c3ccccc3)c3nnnn3C(C)(C)C)CC2)c1C (centres undefined),70,-5,4,5,15,x
COC(=O)/C(C#N)=C/c1cc(C)sc1C,1,-9,0,-6,0,x
Cc1ccc(NC(=O)C(C)c2ccc([N+](=O)[O-])cc2)cc1Cl (centres undefined),44,10,2,12,-2,x
O=S(=O)(NCc1cc(-c2ccc(Cl)cc2)no1)c1ccc(Cl)cc1,102*,6,-1,17,-3,46
COc1ccc(CN2CCSCC2)c(C)c1C,x,2,-3,-2,2,x
O=C(Oc1oc(-c2ccco2)nc1C=Nc1ccccc1)c1ccoc1,109*,-13,2,-8,2,-5
CCC(C)(C)n1nnnc1C(c1ccc(F)cc1)N1CCN(C(=O)c2ccco2)CC1 (centres undefined),x,-1,-2,5,1,x
CCc1ccc(OCc2n[nH]c(=S)n2C(C)CCCC(C)C)cc1 (centres undefined),105*,11,-2,11,0,113*
COc1ccccc1CCC(=O)NNC(=O)c1ccc(Br)cc1,x,1,-2,9,0,x
COc1ccccc1-c1c(C(F)(F)F)oc2cc(OCC(=O)Nc3ccccc3C(F)(F)F)ccc2c1=O,34,1,1,32,0,x
CN(C)c1ccc(/C=C2\SC(=O)N(CCc3nnc(N)s3)C2=O)cc1,100*,-17,-8,-105,-9,127*
O=C(CN1CCN(S(=O)(=O)c2ccc3c(c2)OCCO3)CC1)Nc1cccc(F)c1,x,-18,1,10,-1,x
O=C(CCCOc1ccc(Cl)cc1Cl)N/N=C\C1CCCCC1,105*,6,-1,26,1,83*
